The list is not random: actives were taken first. Their share in the collection is about 3.5%.
MrgX1 antagonist: antagonists of human MrgX1 receptor; Q96LB2; MRGX1-HEK293 calcium flux, Fluo-4, BAM8-22 antagonism; stronger effect = lower value; B-score at 10 µM; 1.3% of 310,000 active;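 active = calcium-response B-score plate-corrected more than 3 library SD below zero, starting fluorescence within 5 deviations, no agonist response on first addition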;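 note: peak minus trough fluorescence over baseline after final BAM8-22 challenge near maximal dose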
Target sequence (Q96LB2 whole entry, looked up): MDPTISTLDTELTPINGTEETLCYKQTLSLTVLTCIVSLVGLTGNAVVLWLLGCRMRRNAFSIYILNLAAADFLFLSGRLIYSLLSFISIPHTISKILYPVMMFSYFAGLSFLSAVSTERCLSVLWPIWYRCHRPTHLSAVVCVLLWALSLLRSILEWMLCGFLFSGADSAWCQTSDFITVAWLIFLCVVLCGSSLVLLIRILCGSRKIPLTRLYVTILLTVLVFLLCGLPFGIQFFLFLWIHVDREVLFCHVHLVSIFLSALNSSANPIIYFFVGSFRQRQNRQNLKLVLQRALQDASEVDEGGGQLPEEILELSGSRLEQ
RGS4 pot: RGS4 potentiation or activation | HEK293 M3R/inducible RGS4, carbachol calcium flux Fluo4; stronger effect = lower value | B-score at 10 µM | 0.92% of 310,000 active;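 active = B-score of the integrated calcium signal more than 4 SD below the library mean, with starting fluorescence not abnormally high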;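 note: negative B-score means reduced calcium response which marks RGS4 activation or potentiation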
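System: HEK293 FlpIn-TREx cells, stable M3R, doxycycline-inducible RGS4. Timing: overnight RGS4 induction, 30 min dye load 37 °C, 20 min compound RT. Also added: carbachol, ECmax concentration. Measured by: Fluo4 fluorescence kinetic imaging of calcium. Evaluation: integrated calcium ratio converted to B score.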
RGS4 block: inhibitors of human RGS4; AID 463165; B-score at 10 µM; HEK293 M3R/RGS4 inducible, Fluo-4 calcium flux; stronger effect = higher value; triggered by carbachol at its EC20; P49798; 0.45% of 310,000 active;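 active = B-score, a plate-corrected calcium signal, over three deviations above library mean, with baseline fluorescence within five deviations of library mean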;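 note: RGS4 expression induced by doxycycline in cells with stable M3 receptor; B-score is computed from the integrated fluorescence ratio over baseline after carbachol; higher B-score means a larger calcium signal and so more RGS4 inhibition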
Target sequence (P49798 whole entry, looked up): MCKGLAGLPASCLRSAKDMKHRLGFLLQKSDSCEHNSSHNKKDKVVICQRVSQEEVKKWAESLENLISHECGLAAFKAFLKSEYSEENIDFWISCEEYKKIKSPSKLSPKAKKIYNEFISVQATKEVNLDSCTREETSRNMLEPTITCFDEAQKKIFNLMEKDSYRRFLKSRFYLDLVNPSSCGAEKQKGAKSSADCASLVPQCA
MrgX1 PAM: human MrgX1 positive allosteric modulation, primary screen | Q96LB2 | MrgX1-HEK293, Fluo-4 calcium flux, FDSS; stronger effect = higher value | B-score at 10 µM | 0.63% of 310,000 active | AID 588675;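 active = plate-corrected calcium response at least 3 library SD above typical, normal starting fluorescence, not activating the receptor alone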;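 note: compound read alongside a low EC10 to EC30 dose of BAM8-22 agonist; peak minus trough fluorescence over baseline measured at the second addition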
MrgX1 agonist: activates human MrgX1 receptor signaling; 0.44% of 310,000 active; B-score at 10 µM; MrgX1-HEK293 cells, Fluo-4 calcium fluorescence, agonist mode; stronger effect = higher value; AID 588627;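 active = calcium response B-score plate-corrected fluorescence ratio at least 3 library SD, with starting fluorescence B-score inside 5 SD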
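Material: HEK293 cells stably expressing human MrgX1 receptor | Quantity: 15,000 cells per well | Times: Cells plated overnight, dye loaded 0.5 h 37 °C, 0.5 h room temperature | Measured by: Kinetic Fluo-4 NW fluorescence of intracellular calcium | Control set: Positive and negative controls per plate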
Numbers stand for hits; . = inactive; / = no result shown.

SMILES	MrgX1 antagonist	RGS4 pot	RGS4 block	MrgX1 PAM	MrgX1 agonist
O=C(CCc1ccccc1)Nc1ccc(S(=O)(=O)Nc2nccs2)cc1	.	.	.	.	.
CCOC(=O)c1ccccc1NC(=O)c1ccc(N(C)S(C)(=O)=O)cc1	.	.	.	.	.
CN(C)c1nc2ccc(OCCN3CCCCC3)cc2s1	.	-7.33	.	.	.
COc1ccc(S(=O)(=O)N2CCN(C(=O)c3cc(-c4ccc(Br)cc4)n[nH]3)CC2)cc1OC	.	-7.05	.	.	.
CCCc1cc(O)c2c(C)cc(=O)oc2c1	.	.	.	.	31
CC(C)CC(NC(=O)c1ccccc1)C(=O)N/N=C/c1ccco1 (centres undefined)	.	.	.	.	30
CCCCCc1ccc(OCCOCCn2c[n+](C)c3ccccc32)c(CCCCC)c1	/	-7.59	.	/	/
Nc1c(C(=O)C2CC2)sc2nc(-c3ccccc3)cc(C(F)(F)F)c12	.	-9.35	.	.	.
COc1ccc(OC)c(NC(=O)NNC(=O)CCCOc2ccc(Cl)cc2C)c1	.	.	.	.	.
C[n+]1ccccc1/C=C/c1cc(Br)ccc1O	.	-8.51	.	.	.
CCOC(=O)C1=C(COC(=O)COc2ccc(Br)cc2)NC(=O)NC1C (centres undefined)	.	.	.	.	.
CCOc1cc(/C=N/NC(=O)c2nn(C)cc2Br)ccc1OCc1ccccc1	-6.8	.	.	.	.
COc1cc(/C=N/NC(=O)NC23CC4CC(CC(C4)C2)C3)ccc1OCC(N)=O	.	-8.1	.	.	.
CCn1nc(C(=O)Nc2ccccc2N2CCCC2)c2ccccc2c1=O	.	-8.7	.	12	.
COc1ccc(S(=O)(=O)c2c(N)n(Cc3ccco3)c3nc4ccccc4nc23)cc1	-5.51	.	.	.	.
CSc1ccc(OC2CCN(Cc3ccccc3)CC2)cc1	.	-7.9	.	.	.
COc1ccccc1C(C)Nc1nc(-c2cccnc2)nc2ccccc12 (centres undefined)	.	-7.12	.	.	.
O=C(COC(=O)CCCOc1ccccc1)NC1CCS(=O)(=O)C1 (centres undefined)	.	.	.	.	.
COCCn1c(=NC(=O)/C=C/c2ccccc2)sc2cc(NC(C)=O)ccc21	-4.92	.	.	.	.
O=[N+]([O-])c1ccc(Sc2cccc[n+]2[O-])c2nonc12	/	-8.4	.	/	/
Cc1ccc(CN(C(=O)c2ccc([N+](=O)[O-])cc2)C2CCS(=O)(=O)C2)o1 (centres undefined)	.	.	.	.	.
Cc1ccc(/C=C2\S/C(=N/S(=O)(=O)c3cccs3)NC2=O)cc1	.	.	.	14	.
Cc1ccc(SCC(=O)Nc2ccc(N3CCN(C)CC3)c(F)c2)c(C)c1	.	-7.6	.	.	.
C/C(=N\NC(=O)C1(C)CC1(Br)Br)c1cccc(NC(=O)C(C)(C)C)c1 (centres undefined)	.	.	.	.	.
CNC(=S)NCc1ccc2[nH]c(C)cc2c1	.	.	.	.	.
SMILES	MrgX1 antagonist	RGS4 pot	RGS4 block	MrgX1 PAM	MrgX1 agonist
CCSc1nnc(NC(=O)COc2ccccc2[N+](=O)[O-])s1	.	.	.	8.61	.
Cc1sc2ncnc(NCC(c3ccccc3)N(C)C)c2c1C (centres undefined)	.	-7.5	.	.	.
Cn1c(=O)c([N+](=O)[O-])c(-n2cnc3ccccc32)c2ccccc21	.	.	.	.	27
CCC1(C)Cc2ccccc2-c2nc(NN)[nH]c(=O)c21 (centres undefined)	.	.	.	.	.
Clc1cccc(Cl)c1CO/N=C/c1cccs1	.	.	.	.	.
Cc1nccn1-c1c([N+](=O)[O-])c(=O)n(C)c2ccccc12	.	.	.	.	.
Cc1ccccc1/C=C/C(=O)N1CCOCC1	.	.	.	.	.
C=C(C)Cn1c(SCC(=O)O)nnc1-c1ccccc1	.	.	.	.	.
COc1ccccc1-c1noc2ncnc(Nc3ccc4c(c3)OCO4)c12	.	.	.	.	.
O=C(CCC(=O)OCC(=O)c1ccc(-c2ccccc2)cc1)Nc1cccc2cccnc12	.	.	.	.	.
CCOCCCNc1ncnc2c1[nH]c1ccccc12	.	.	.	.	.
CCc1nc(SCC(=O)N2CCCCCC2)c2c(=O)n(C)c(=O)n(C)c2n1	.	-7.7	.	.	.
COc1cccc(CN(C)C(=O)c2ccc(N3CCCC3)c([N+](=O)[O-])c2)c1	.	.	.	.	.
COc1cc2c(cc1OC)C(c1cc(Br)ccc1F)N(C(=O)CCl)CC2 (centres undefined)	.	.	.	.	.
CCCCCNCC(=O)Nc1cccc(C(=O)Nc2cccc(C(F)(F)F)c2)c1	-6.95	.	.	.	.
CCC/C=C1/CCCOC(C(=O)NCc2ccc(S(C)(=O)=O)cc2)(C(F)(F)F)C1 (centres undefined)	.	.	.	.	.
Cc1c(Cl)cccc1NC(=S)N1CCCN(Cc2ccc(F)cc2)C1	.	.	.	.	.
N#C/C(=C\c1c(F)cccc1Cl)S(=O)(=O)c1ccccn1	.	.	.	.	.
COc1ccc(NS(=O)(=O)c2ccc(NC(=O)C(CCSC)NC(N)=O)cc2)cc1 (centres undefined)	.	.	.	.	.
Cc1cccc(C(=O)Nc2ccc(C(=O)/C=C/c3ccncc3)cc2)c1	.	.	.	11	.
CCOC(=O)C1CCN(S(=O)(=O)c2ccc(CNC(=O)c3ccccc3)s2)CC1	.	.	.	.	.
CCCCN1C(=O)/C(=C/C=C2\N(C)c3ccccc3C2(C)C)SC1=S	-15	.	.	.	.
O=C1N=C(N2CCc3ccccc3C2)S/C1=C\c1cccc(O)c1	.	-8.3	.	.	.
Cc1ccc(NC(=O)C(=O)NCC2CCCN2S(=O)(=O)c2cccs2)cc1 (centres undefined)	.	.	.	.	.
Cc1ccccc1N1CC(C(=O)N2CCCCCC2)CC1=O (centres undefined)	.	.	.	.	.
COc1ccc2[nH]c3c(=O)n(CCCC(=O)NC4CCCCC4C)c(=S)[nH]c3c2c1 (centres undefined)	.	.	.	.	.
Cn1c(=O)c2c(ncn2CCOc2ccc(Br)cc2)n(C)c1=O	.	.	.	.	.
CC(C)(O)C(=O)NNC(=S)NCc1ccco1	-5.35	.	.	.	.
COCCNC(=O)c1ccc2c(c1)ncn2-c1cccc(C)c1	.	.	.	.	.
